For data set [1], the system named is HT-29. The data set is described as follows: Antitumor activity against human HT-29 cells xenografted in mouse assessed as large areas of late apoptotic and necrotic cells in tumor at 20 to 60 mg/kg, po administered every other day for 3 weeks and measured at 20 days post treatment by H and E staining based assay. The format is functional, organism-based. For orientation: Xenograft models place foreign cells or tissue in a host animal.

Data set [2] deals with HT-29. The data set is described as follows: Induction of apoptosis in human HT-29 cells assessed as caspase-3 cleavage up to 20 uM after 24 to 72 hrs by Western blot analysis. The class given is cell-based. (In general: A western blot detects proteins with antibodies after separation by electrophoresis.)
Data set [3] deals with Chorioallantoic membrane. The data set is described as follows: Antiangiogenic activity in Leghorn chicken fertilized egg chorioallantoic membrane assessed as reduction in number of blood vessel formation at 20 nmol measured after 48 hrs by CAM assay relative to saline treated control. The format is functional, tissue-based. The following applies: Gallus gallus. An outline of the steps:
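Fertile Leghorn eggs incubated at 37.8°C, 40% humidity; window opened on day 7; compound, sunitinib or 0.9% NaCl mixed with DMSO applied on filter paper onto CAM; 48 h incubation, methanol fixation, photography; nascent vessels counted.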

A short description of data set [4]: Induction of apoptosis in VEGF-stimulated HUVEC assessed as viable cells at 10 uM after 24 hrs by Annexin V-FITC/propidium iodide staining based flow cytometric analysis (reference value: 69.6%). The format is cell-based. The following applies: human, read-out: Activity. The method in brief:
(§1)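 HUVECs plated at 5×10^5 per well and treated 24 h with 1, 5, 10 or 20 μM. Detached and adherent cells were pooled, washed in ice-cold PBS and resuspended in fresh medium. 1×10^5 cells were stained with annexin-V-FITC in annexin-V buffer for 20 min in the dark, then PI (50 μg/mL) was added. Read-out by flow cytometry.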
(A flow cytometer gives signals particle by particle.)

The test system of data set [5] is SW480. The data set is described as follows: Cytotoxicity against human SW480 cells assessed as reduction in cell growth after 72 hrs by MTT assay. The following applies: SW480, 72 h. The format is cell-based.
The subject of data set [6] is HUVEC. The data set is described as follows: Induction of apoptosis in VEGF-stimulated HUVEC assessed as early apoptotic cells at 10 uM after 24 hrs by Annexin V-FITC/propidium iodide staining based flow cytometric analysis (reference value: 7%). The following applies: human. The format is cell-based. An outline of the steps:
as §1

Data set [7] has as its system HUVEC. The data set is described as follows: Antiinvasive activity in HUVEC assessed as inhibition of VEGF-induced cell invasion at 10 uM after 6 hrs by crystal violet staining based transwell assay relative to control. The class given is functional. The following applies: Homo sapiens. The method in brief: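 Transwell: 1×10⁴ HUVECs in serum-free M200 in top chamber with vehicle or compound; bottom chamber M200 with 10% FBS; 6 h at 37°C; cells on membrane underside fixed in 4% paraformaldehyde, stained 0.1% crystal violet, imaged and counted.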

Data set [8] addresses Vascular endothelial growth factor receptor 2 (Homo sapiens) (UniProt P35968). The data set is described as follows: Inhibition of VEGFR2 in VEGF-stimulated HUVEC assessed as downregulation of FAK phosphorylation at Tyr925 residue at 1 to 10 uM pre-incubated for 2 hrs followed by VEGF stimulation and measured after 15 mins by Western blot analysis. The format is cell-based.

In data set [9] the test system is HT-29. The data set is described as follows: Antitumor activity against human HT-29 cells xenografted in mouse assessed as increase in apoptosis in tumor at 20 to 60 mg/kg, po administered every ither day for 3 weeks and measured at 20 days post treatment by TUNEL assay. The format is functional, organism-based.
Data set [10] concerns HUVEC. The data set is described as follows: Effect on total ERK expression in VEGF-induced HUVEC at 1 to 20 uM pre-incubated for 2 hrs followed by VEGF stimulation and measured after 15 mins by Western blot analysis. The following applies: human, 0.25 h. The format is ADME, cell-based. An outline of the steps: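 HUVECs serum-starved overnight, pretreated with compound (methods: 1, 2.5, 5, 10 μM for 2 h; legend: 1, 5, 10, 20 μM for 1.5 h), then VEGF 50 ng/mL (methods: VEGF165, 15 min; legend: 30 min); lysates equalized by Bradford, ~20 μg protein resolved on gradient SDS-PAGE, immunoblotted, ECL detection.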

For data set [11], the target named is Ribosomal protein S6 kinase beta-1 (Homo sapiens) (UniProt P23443). Put plainly: Inhibition of P70S6K (unknown origin) at 10 uM using myelin basic protein as substrate in presence of [gamma-33P]-ATP by scintillation counting analysis relative to control. An outline of the steps:
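Radiometric kinase panel run by a contract lab. Kinase (5–10 mU) in 25 mM Tris pH 7.5, 0.02 mM EGTA, 0.66 mg/mL myelin basic protein, magnesium acetate and [γ-33P]-ATP (about 500 cpm/pmol). Started with Mg-ATP mix, 40 min at room temperature, stopped with 3% phosphoric acid. Spotted on P30 filters, washed in 75 mM phosphoric acid and methanol, scintillation counted. Mean ± SD of three independent experiments.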

For data set [12], the system named is HT-29. Put plainly: Induction of apoptosis in human HT-29 cells assessed as early apoptotic cells at 10 uM after 24 hrs by Annexin V-FITC/propidium iodide staining based flow cytometric analysis (reference value: 1.9%). The following applies: ht-29, 24 h. The class given is cell-based.
Data set [13] has as its system PC-3. Put plainly: Cytotoxicity against human PC3 cells assessed as reduction in cell growth after 72 hrs by MTT assay. The following applies: PC-3, 72 h. The format is cell-based.
Data set [14] concerns HT-29. The data set is described as follows: Antiangiogenic activity against human HT-29 cells xenografted in mouse assessed as mean vessel density in tumour at 20 to 60 mg/kg, po administered every other day for 3 weeks measured at 20 days post-treatment. The class given is functional.
Data set [15] is described as follows: Induction of apoptosis in human HT-29 cells assessed as viable cells at 1 uM after 24 hrs by Annexin V-FITC/propidium iodide staining based flow cytometric analysis (reference value: 80.8%). The following applies: read-out: Activity. The format is cell-based.
Data set [16] deals with HT-29. The data set is described as follows: Downregulation of HIF1-alpha mRNA expression in human HT-29 cells after 24 hrs by RT-qPCR assay. The class given is functional, cell-based. An outline of the steps:
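HT29 cells treated with 1, 5, 10 or 20 μM for 24 h; total RNA extracted with TRIzol; SYBR Green qPCR, 40 cycles of 5 s at 95°C and 60 s at 60°C in 20-μL reactions.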

In data set [17] the test system is HT-29. The data set is described as follows: Induction of apoptosis in human HT-29 cells assessed as necrotic cells at 5 uM after 24 hrs by Annexin V-FITC/propidium iodide staining based flow cytometric analysis (reference value: 1.3 to 3.9%). The format is cell-based. The following applies: ht-29, 24 h.
The test system of data set [18] is HT-29. The data set is described as follows: Induction of apoptosis in human HT-29 cells assessed as early apoptotic cells at 5 uM after 48 hrs by Annexin V-FITC/propidium iodide staining based flow cytometric analysis (reference value: 5.3%). The format is cell-based. The following applies: ht-29, 48 h.
In data set [19] the test system is HT-29. Put plainly: Inhibition of Akt/mTOR signalling in human HT-29 cells assessed as reduction in AKT phosphorylation at Ser473 residue incubated for 24 hrs by immunoblot analysis. The format is cell-based. An outline of the steps: (§2)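 HT29 cells were exposed to the indicated concentrations for 24 h. Cell lysates were then immunoblotted for the phosphorylated proteins.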

Data set [20] concerns HT-29. Put plainly: Induction of apoptosis in human HT-29 cells assessed as necrotic cells at 5 uM after 72 hrs by Annexin V-FITC/propidium iodide staining based flow cytometric analysis (reference value: 1.3%). The format is cell-based. The following applies: ht-29, 72 h.
The test system of data set [21] is HT-29. Put plainly: Inhibition of Akt/mTOR signalling in human HT-29 cells assessed as reduction in mTOR phosphorylation at Ser2448 residue incubated for 24 hrs by immunoblot analysis. The format is cell-based. An outline of the steps:
as §2

The nature of data set [22]: Induction of apoptosis in VEGF-stimulated HUVEC assessed as viable cells at 20 uM after 24 hrs by Annexin V-FITC/propidium iodide staining based flow cytometric analysis (reference value: 69.6%). The class given is cell-based. The following applies: human, read-out: Activity. The method in brief: as §1

Activity calls are given as the source filed them. The calls are words filed in the database; no cut-off is given here.

Vascular endothelial growth factor receptor 2 (Homo sapiens), sequence (P35968 whole entry): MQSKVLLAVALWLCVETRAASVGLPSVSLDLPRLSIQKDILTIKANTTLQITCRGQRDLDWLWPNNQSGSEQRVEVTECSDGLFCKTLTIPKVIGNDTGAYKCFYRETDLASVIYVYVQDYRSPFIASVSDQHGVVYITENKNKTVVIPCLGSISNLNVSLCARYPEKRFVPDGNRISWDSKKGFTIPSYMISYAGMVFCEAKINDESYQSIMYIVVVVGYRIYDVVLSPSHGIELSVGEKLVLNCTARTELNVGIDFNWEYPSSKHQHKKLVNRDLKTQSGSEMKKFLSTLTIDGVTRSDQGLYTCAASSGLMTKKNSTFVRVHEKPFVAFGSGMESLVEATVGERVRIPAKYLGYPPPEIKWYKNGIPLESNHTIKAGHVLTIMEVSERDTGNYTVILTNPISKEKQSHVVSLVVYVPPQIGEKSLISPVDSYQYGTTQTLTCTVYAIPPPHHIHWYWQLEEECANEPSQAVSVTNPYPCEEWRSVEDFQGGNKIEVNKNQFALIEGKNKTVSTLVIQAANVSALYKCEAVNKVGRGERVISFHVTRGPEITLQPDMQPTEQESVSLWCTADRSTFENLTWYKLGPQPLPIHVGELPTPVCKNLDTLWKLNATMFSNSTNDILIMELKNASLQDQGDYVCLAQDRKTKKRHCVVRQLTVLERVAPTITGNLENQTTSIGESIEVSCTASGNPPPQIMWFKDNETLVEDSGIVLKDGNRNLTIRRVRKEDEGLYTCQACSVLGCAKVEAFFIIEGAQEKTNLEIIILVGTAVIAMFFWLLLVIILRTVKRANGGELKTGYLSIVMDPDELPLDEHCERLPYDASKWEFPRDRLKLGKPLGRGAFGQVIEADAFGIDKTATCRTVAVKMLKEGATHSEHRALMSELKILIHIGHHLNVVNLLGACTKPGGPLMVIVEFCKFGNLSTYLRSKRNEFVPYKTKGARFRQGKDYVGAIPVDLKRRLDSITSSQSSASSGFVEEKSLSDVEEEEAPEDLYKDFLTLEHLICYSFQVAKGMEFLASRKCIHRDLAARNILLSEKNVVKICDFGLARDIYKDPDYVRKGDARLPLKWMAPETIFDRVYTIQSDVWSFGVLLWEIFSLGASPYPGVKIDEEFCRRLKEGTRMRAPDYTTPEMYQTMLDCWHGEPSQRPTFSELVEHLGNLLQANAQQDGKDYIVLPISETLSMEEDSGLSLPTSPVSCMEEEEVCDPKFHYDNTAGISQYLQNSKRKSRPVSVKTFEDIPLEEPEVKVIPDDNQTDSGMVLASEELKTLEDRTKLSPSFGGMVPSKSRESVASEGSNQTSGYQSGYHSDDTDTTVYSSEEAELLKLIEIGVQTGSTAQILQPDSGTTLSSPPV
Ribosomal protein S6 kinase beta-1 (Homo sapiens), sequence (P23443 whole entry, looked up): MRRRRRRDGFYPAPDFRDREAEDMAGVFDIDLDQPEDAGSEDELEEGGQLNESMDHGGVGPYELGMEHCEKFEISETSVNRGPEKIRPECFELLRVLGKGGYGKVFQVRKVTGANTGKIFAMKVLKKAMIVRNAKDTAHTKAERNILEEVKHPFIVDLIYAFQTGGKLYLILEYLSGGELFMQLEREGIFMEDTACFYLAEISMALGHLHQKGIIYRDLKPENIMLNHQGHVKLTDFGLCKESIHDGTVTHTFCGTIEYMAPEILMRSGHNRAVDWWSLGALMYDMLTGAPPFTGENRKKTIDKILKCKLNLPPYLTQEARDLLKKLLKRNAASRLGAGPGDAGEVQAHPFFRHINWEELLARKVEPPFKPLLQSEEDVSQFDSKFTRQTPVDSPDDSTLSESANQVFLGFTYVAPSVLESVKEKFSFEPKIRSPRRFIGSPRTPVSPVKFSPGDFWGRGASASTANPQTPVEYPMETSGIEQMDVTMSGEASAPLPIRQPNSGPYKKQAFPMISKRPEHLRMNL

Regarding `COc1ccc(NC(=O)c2cccc(/C=C3\CC(=O)N(c4ccc(C)cc4)C3=O)c2)cc1`, the outcome in [1] and in data set [9] was Active. Also, the Activity entry was “Non-Toxic” in data set [2]; 10.8% in data set [6]; “Not Active” in [10]; 1.5% in data set [12]; 5% in data set [14]; 0.8 to 4.7% in [17]. In addition, the Activity in [18] came to 9.7%; in data set [20], 0.8%. The inhibition (usually the drop in the measured response relative to a control, in per cent) in data set [3] is 96.4%; in data set [11] it was 50 to 70%; in data set [16], “Dose-dependent effect”; in data set [19], “Dose-dependent effect”; in data set [21], “Dose-dependent effect”. In addition, the viability at 24 h, 10 µM in data set [4] was determined as 72%. For the same molecule, the values for the IC50 in data set [5] and in data set [13] were 93 µM and > 100 µM, respectively. The inhibition at 10 µM in [7] was 50%. For the same molecule, the inhibition result in [8] is “Active”. Further, in data set [15], the viability at 24 h, 1 µM was determined as 79.9%. In data set [22], the viability at 24 h, 20 µM is 74.5%.

The values are drawn from ChEMBL document CHEMBL4396917, “Synthesis and biological evaluation of novel benzylidene-succinimide derivatives as noncytotoxic antiangiogenic inhibitors with anticolorectal cancer activity in vivo” (Eur J Med Chem, 2019).
